According to ChEMBL document CHEMBL4311940, “Design, Synthesis, and Biological Evaluation of 4-Methyl Quinazoline Derivatives as Anticancer Agents Simultaneously Targeting Phosphoinositide 3-Kinases and Histone Deacetylases” (J Med Chem, 2019):

Tests used:
HCT-116 [1] = assay: Induction of apoptosis in human HCT116 cells assessed as necrotic cells at 100 nM after 48 hrs by Annexin V-FITC/propidium iodide staining-based flow cytometric analysis (reference value: 5.23%); type: functional
[2] = AUC (0 to infinity) in ICR mouse at 30 mg/kg, po measured after 0.083 to 24 hrs by LC/MS/MS analysis; type: ADME, organism-based; design: dose 30 mg/kg, time infinity, route oral; settings: in vivo
Method in brief: (§1)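 ICR mice; iv 3 mg/kg in 10% DMSO/saline (3 mice/group), blood at 0.033, 0.083, 0.25, 0.5, 1, 2, 4, 8, 12, 24 h; po 30 mg/kg as 0.5% cmc/0.3% Tween 80 suspension (5 mice/group), blood at 0.083–24 h. Plasma extracted with acetonitrile, LC/MS/MS; parameters by noncompartmental analysis.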

Histone deacetylase 4 = Histone deacetylase 4 (Homo sapiens, UniProt P56524); assay: Inhibition of recombinant human full length HDAC4 expressed in baculovirus infected Sf9 insect cells using Ac-peptide as substrate preincubated for 15 mins followed by substrate addition and measured after 1 hr
Method in brief: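 Recombinant HDAC isoforms mixed with serially diluted compound in assay buffer for 15 min at room temperature. Ac-peptide substrate then added and incubated 1 h at room temperature. Signal read on a plate reader; IC50 by curve fitting.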

[3] = Mutagenicity in Salmonella typhimurium TA1535 at 5 to 500 ug/plate in absence of s9 mix by Ames test; type: toxicity; settings: salmonella enterica subsp. enterica serovar typhimurium
Method in brief: (§2)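 Plate incorporation method at 5, 50 and 500 μg/plate, with and without S9 activation. At least three plates per dose, incubated 72 h at 37 °C, revertants counted. Mean revertants compared with vehicle and positive controls.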

[4] = Mutagenicity in Salmonella typhimurium TA98 at 5 to 500 ug/plate in absence of s9 mix by Ames test; type: toxicity; settings: salmonella enterica subsp. enterica serovar typhimurium; method in brief: as §2
[5] = Tmax in ICR mouse at 30 mg/kg, po measured after 0.083 to 24 hrs by LC/MS/MS analysis; type: ADME, organism-based; settings: in vivo
Method in brief: (§3)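 Male-unspecified ICR mice, 3 per group iv (3 mg/kg in 10% DMSO/saline) and 5 per group po (30 mg/kg in 0.5% cmc/0.3% Tween 80). Blood sampled 0.033 (iv) or 0.083 (po) to 24 h. Plasma extracted with acetonitrile, analysed by LC/MS/MS; noncompartmental analysis.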

HCT-116 [6] = assay: Induction of apoptosis in human HCT116 cells assessed as live cells at 500 nM after 48 hrs by Annexin V-FITC/propidium iodide staining-based flow cytometric analysis (reference value: 89.6%); type: functional
MDA-MB-453 = assay: Antiproliferative activity against human MDA-MB-453 cells after 96 hrs by MTT assay; type: functional, cell-based; settings: MDA-MB-453, 96 h
HCT-116 [7] = assay: Induction of apoptosis in human HCT116 cells assessed as early apoptotic cells at 100 nM after 48 hrs by Annexin V-FITC/propidium iodide staining-based flow cytometric analysis (reference value: 1.33%); type: functional
[8] = Tmax in ICR mouse at 3 mg/kg, iv measured after 0.033 to 24 hrs by LC/MS/MS analysis; type: ADME, organism-based; settings: in vivo; method in brief: as §3
[9] = Toxicity in po dosed ICR mouse assessed as maximum tolerated dose; type: organism-based; settings: in vivo
Method in brief: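 Male ICR mice, 6−8 weeks old, given one dose; vehicle 0.5% cmc with Tween 80 for oral dosing, saline for intraperitoneal dosing. Clinical signs observed and body weights recorded for 7 consecutive days after dosing to set the maximum tolerated dose.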

HGC-27 = assay: Antiproliferative activity against human HGC27 cells after 96 hrs by MTT assay; type: functional, cell-based; settings: HGC-27, 96 h
[10] = molecular target: Phosphatidylinositol 4,5-bisphosphate 3-kinase catalytic subunit beta isoform (Homo sapiens, UniProt P42338); assay: Inhibition of recombinant human PIK3CB using PIP2 as substrate incubated for 1 hr by ADP-glo assay
Method in brief: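 Recombinant PI3Kβ, -γ or -δ, serially diluted compound, PIP2 substrate and ATP combined in kinase buffer. Incubated 1 h at room temperature in the dark, then stopped with ADP-Glo reagent. Luminescence read after kinase detection reagent; IC50 by curve fitting.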

Capan-2 = assay: Antiproliferative activity against human Capan2 cells after 96 hrs by MTT assay; type: functional, cell-based; settings: Capan-2, 96 h
[11] = Mutagenicity in Salmonella typhimurium TA100 at 5 to 500 ug/plate in presence of s9 mix by Ames test; type: toxicity, subcellular; settings: salmonella enterica subsp. enterica serovar typhimurium; method in brief: as §2
HCT-116 [12] = assay: Antiproliferative activity against human HCT116 cells after 96 hrs by MTT assay; type: functional, cell-based; settings: HCT-116, 96 h
[13] = Mutagenicity in Salmonella typhimurium TA102 at 5 to 500 ug/plate in absence of s9 mix by Ames test; type: toxicity; settings: salmonella enterica subsp. enterica serovar typhimurium; method in brief: as §2
[14] = Mutagenicity in Salmonella typhimurium TA1535 at 5 to 500 ug/plate in presence of s9 mix by Ames test; type: toxicity, subcellular; settings: salmonella enterica subsp. enterica serovar typhimurium; method in brief: as §2
[15] = Mutagenicity in Salmonella typhimurium TA102 at 5 to 500 ug/plate in presence of s9 mix by Ames test; type: toxicity, subcellular; settings: salmonella enterica subsp. enterica serovar typhimurium; method in brief: as §2
[16] = AUC (0 to infinity) in ICR mouse at 3 mg/kg, iv measured after 0.033 to 24 hrs by LC/MS/MS analysis; type: ADME, organism-based; design: dose 3 mg/kg, time infinity, route intravenous; settings: in vivo; method in brief: as §1
[17] = AUC (0 to t) in ICR mouse at 3 mg/kg, iv measured after 0.033 to 24 hrs by LC/MS/MS analysis; type: ADME, organism-based; design: dose 3 mg/kg, time upper 24 hr, time lower 0.033 hr, route intravenous; settings: in vivo; method in brief: as §1
[18] = Drug concentration in human HCT116 cells assessed per million cells at 25 uM after 1 hr by LC/MS/MS analysis; type: ADME, cell-based; settings: hct-116, 1 h
Method in brief: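 HCT116 cells seeded overnight, exposed 1 h to 25 μM compound in 4 wells, washed three times with PBS; one well trypsinized for cell count, three scraped, sonicated, acetonitrile-extracted, LC/MS/MS; nmol per million cells = concentration × total volume / cell number.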

HCT-116 [19] = assay: Induction of apoptosis in human HCT116 cells assessed as early apoptotic cells at 20 nM after 48 hrs by Annexin V-FITC/propidium iodide staining-based flow cytometric analysis (reference value: 1.33%); type: functional
HCT-116 [20] = assay: Induction of apoptosis in human HCT116 cells assessed as early apoptotic cells at 500 nM after 48 hrs by Annexin V-FITC/propidium iodide staining-based flow cytometric analysis (reference value: 1.33%); type: functional
[21] = AUC (0 to t) in ICR mouse at 30 mg/kg, po measured after 0.083 to 24 hrs by LC/MS/MS analysis; type: ADME, organism-based; design: time upper 24 hr, dose 30 mg/kg, time lower 0.083 hr, route oral; settings: in vivo; method in brief: as §1
HCT-116 [22] = assay: Induction of apoptosis in human HCT116 cells assessed as late apoptotic cells at 100 nM after 48 hrs by Annexin V-FITC/propidium iodide staining-based flow cytometric analysis (reference value: 3.87%); type: functional
[23] = Mutagenicity in Salmonella typhimurium TA98 at 5 to 500 ug/plate in presence of s9 mix by Ames test; type: toxicity, subcellular; settings: salmonella enterica subsp. enterica serovar typhimurium; method in brief: as §2
HCT-8 = assay: Antiproliferative activity against human HCT8 cells after 96 hrs by MTT assay; type: functional, cell-based; settings: HCT-8, 96 h
HCT-116 [24] = assay: Induction of apoptosis in human HCT116 cells after 48 hrs by Annexin V-FITC/propidium iodide staining-based flow cytometric analysis; type: functional, cell-based

Sequence of Histone deacetylase 4 (P56524 whole entry, canonical isoform): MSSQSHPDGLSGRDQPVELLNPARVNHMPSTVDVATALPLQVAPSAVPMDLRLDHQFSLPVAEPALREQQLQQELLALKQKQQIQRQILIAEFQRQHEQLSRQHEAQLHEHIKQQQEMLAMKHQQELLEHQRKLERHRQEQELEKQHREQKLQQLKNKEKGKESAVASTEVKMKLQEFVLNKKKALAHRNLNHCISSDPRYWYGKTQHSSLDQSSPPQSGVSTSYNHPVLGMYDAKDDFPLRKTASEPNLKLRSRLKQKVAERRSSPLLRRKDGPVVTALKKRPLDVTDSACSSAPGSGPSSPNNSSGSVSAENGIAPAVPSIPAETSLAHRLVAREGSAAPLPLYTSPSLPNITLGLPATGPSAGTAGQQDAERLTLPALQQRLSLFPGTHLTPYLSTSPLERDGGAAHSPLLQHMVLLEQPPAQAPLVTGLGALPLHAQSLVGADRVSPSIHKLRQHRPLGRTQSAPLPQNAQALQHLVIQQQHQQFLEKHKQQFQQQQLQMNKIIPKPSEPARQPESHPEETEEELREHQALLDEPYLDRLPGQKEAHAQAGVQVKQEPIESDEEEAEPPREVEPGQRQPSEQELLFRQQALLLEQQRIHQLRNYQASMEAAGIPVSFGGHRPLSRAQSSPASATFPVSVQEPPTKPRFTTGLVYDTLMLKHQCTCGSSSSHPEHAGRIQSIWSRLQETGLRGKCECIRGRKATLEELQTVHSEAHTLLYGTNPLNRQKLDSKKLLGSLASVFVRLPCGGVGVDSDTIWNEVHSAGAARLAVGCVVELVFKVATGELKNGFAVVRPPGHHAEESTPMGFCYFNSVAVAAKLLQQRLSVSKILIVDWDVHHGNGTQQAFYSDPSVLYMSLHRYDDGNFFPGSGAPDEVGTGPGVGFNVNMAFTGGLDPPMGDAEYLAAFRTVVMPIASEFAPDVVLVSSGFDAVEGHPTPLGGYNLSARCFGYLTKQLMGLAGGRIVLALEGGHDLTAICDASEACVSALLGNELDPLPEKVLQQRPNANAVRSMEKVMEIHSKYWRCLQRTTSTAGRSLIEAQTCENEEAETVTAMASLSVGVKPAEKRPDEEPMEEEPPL
Sequence of Phosphatidylinositol 4,5-bisphosphate 3-kinase catalytic subunit beta isoform (P42338 whole entry, canonical isoform): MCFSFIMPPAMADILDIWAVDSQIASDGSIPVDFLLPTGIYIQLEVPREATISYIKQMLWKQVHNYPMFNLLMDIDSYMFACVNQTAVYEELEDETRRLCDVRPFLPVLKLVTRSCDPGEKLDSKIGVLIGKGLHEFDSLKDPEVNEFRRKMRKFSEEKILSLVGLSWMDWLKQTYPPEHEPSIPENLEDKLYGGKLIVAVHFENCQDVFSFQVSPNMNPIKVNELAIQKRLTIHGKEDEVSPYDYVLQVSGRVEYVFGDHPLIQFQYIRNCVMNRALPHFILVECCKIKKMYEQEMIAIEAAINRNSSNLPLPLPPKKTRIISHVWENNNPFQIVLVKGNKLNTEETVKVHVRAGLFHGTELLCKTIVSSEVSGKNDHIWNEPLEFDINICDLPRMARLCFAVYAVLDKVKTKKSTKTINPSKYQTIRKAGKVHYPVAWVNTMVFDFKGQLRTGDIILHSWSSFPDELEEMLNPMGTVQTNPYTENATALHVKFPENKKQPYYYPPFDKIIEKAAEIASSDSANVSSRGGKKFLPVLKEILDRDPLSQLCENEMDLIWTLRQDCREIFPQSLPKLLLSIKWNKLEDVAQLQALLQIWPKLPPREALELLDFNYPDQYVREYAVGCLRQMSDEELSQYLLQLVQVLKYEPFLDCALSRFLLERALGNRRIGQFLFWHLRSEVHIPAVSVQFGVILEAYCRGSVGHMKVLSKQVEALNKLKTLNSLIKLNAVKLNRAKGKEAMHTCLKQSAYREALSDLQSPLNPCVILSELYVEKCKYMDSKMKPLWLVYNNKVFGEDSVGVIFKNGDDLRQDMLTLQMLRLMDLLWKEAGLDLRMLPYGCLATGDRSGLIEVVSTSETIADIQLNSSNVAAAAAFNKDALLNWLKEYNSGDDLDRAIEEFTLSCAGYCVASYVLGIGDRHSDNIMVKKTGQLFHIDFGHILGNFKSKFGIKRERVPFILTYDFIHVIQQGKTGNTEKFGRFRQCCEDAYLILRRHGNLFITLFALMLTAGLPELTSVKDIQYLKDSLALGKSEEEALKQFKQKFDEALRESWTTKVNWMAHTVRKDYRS

SMILES	Activity (HCT-116 [1])	IC50 (Histone deacetylase 4)	Activity [3]	Activity [4]	Tmax [5]	Activity (HCT-116 [6])	IC50 (MDA-MB-453)	Activity (HCT-116 [7])	Tmax [8]	MTD [9]	IC50 (HGC-27)	IC50 [10]	IC50 (Capan-2)	Activity [11]	IC50 (HCT-116 [12])	IC90 (HCT-116 [12])	Activity [13]	Activity [14]	Activity [15]	AUC(0-t) [17]	other results
COc1ncc(-c2cc(OCCCCCCC(=O)NO)c3ncnc(C)c3c2)cc1F	4.64%	> 1000 nM	Non-Toxic	Non-Toxic	18 min	67.9%	300 nM	6.56%	1.8 min	> 2000 mg/kg	110 nM	101 nM	430 nM	Non-Toxic	150 nM	48000 nM	Non-Toxic	Non-Toxic	Non-Toxic	551 ng·h/mL	AUC(0-inf) ([2]; ICR): 274 ng·h/mL; AUC(0-inf) ([16]; ICR): 558 ng·h/mL; Drug metabolism [18]: Metabolite_Detected; Activity (HCT-116 [19]): 1.83%; Activity (HCT-116 [20]): 18.2%; AUC(0-t) [21]: 230 ng·h/mL; Activity (HCT-116 [22]): 7.97%; Activity [23]: Non-Toxic; IC50 (HCT-8): 320 nM; Activity (HCT-116 [24]): Dose-dependent effect
COc1ccc(-c2cc(OCCN(C)c3ncc(C(=O)NO)cn3)c3ncnc(C)c3c2)cn1	2.99%	972 nM	Non-Toxic	Non-Toxic	108 min	43.8%	4 nM	16.8%	1.8 min	> 2000 mg/kg	14 nM	279 nM	270 nM	Non-Toxic	7 nM	2800 nM	Non-Toxic	Non-Toxic	Non-Toxic	133 ng·h/mL	AUC [2]: 51.4 ng·h/mL; AUC [16]: 143 ng·h/mL; Drug metabolism [18]: Metabolite_Detected; Activity (HCT-116 [19]): 4.53%; Activity (HCT-116 [20]): 29.1%; AUC(0-t) [21]: 23.1 ng·h/mL; Activity (HCT-116 [22]): 9.92%; Activity [23]: Non-Toxic; IC50 (HCT-8): 59 nM; Activity (HCT-116 [24]): Dose-dependent effect
